Reference: publication PMC3475971 (Analytical and Bioanalytical Chemistry, 2012)

Assays:
Format in all cases: binding
[1] = tested on: GAK; experiment: Thermal shift assay; conditions: thermal shift assay performed as described in [32]
[2] = target: T1, cyclin G-associated kinase (GAK) (Homo sapiens, UniProt O14976); experiment: Frontal affinity chromatography on GAK capillary column
T1 sequence (O14976 20-347): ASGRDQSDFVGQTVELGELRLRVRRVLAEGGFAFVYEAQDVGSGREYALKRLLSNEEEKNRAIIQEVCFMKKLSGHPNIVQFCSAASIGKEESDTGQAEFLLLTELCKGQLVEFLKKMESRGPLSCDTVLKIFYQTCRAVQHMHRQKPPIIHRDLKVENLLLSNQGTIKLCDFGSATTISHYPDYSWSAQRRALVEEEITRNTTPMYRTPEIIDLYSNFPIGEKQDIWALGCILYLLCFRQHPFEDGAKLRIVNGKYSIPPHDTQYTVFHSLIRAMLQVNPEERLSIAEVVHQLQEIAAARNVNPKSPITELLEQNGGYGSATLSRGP
Procedure, shortened: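 Human GAK residues 20–347 expressed in E. coli Rosetta (DE3), Ni-NTA and gel-filtration purified, tag removed with TEV protease, then coupled by reductive amination to aldehyde-silica capillary (100 × 0.5 mm). Frontal analysis: 20 mM ammonium acetate pH 6.8, 18 μL/min, 22 °C. Ligand 0.025–0.750 mM, UV 214 nm; DMSO void marker. Saturation moles versus concentration fitted (one-site plus linear nonspecific) for Btot and KD.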

[3] = target: T1, cyclin G-associated kinase (GAK); experiment: Fragment screening by zonal weak affinity chromatography

Structure (SMILES)	increase of melting temperature (ΔTm) of GAK [1]	Kd [2]	Kd [3]
O=c1c(O)c(-c2ccc(O)c(O)c2)oc2cc(O)cc(O)c12 [Quercetin]	9.4 °C		
Nc1ncnc2c1ncn2[C@@H]1O[C@H](CO)[C@@H](O)[C@H]1O [adenosine]		63 µM	41 µM
